From PMC9082424 (RSC Advances, 2018) come the findings set out here.

A value given as a limit tells only on which side of the number the result lay.

Assay [1] deals with T1, α-glucosidase (Saccharomyces cerevisiae, UniProt P53341). The assay is described as follows: α-Glucosidase inhibitory assay in vitro. It is filed as biochemical. Conditions: for α-Glucosidase inhibitory activity (in words): up to the highest tested concentration.
Assay [2] concerns the target T1, α-glucosidase. Nature of the assay: Steady-state kinetic analysis of α-glucosidase inhibition. The format is biochemical. An outline of the steps:
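Yeast α-glucosidase (final 0.025 U mL−1, in 75 mM phosphate buffer pH 7.4) premixed with test compound at several concentrations for 10 min at 37 °C. 4-NPGP (50–200 μM) added to start the reaction. 4-Nitrophenol followed at 405 nm every 30 s for 10 min, with initial velocity taken as ΔA per min. Analysed by Lineweaver–Burk plots. Ki came from secondary plots of slopes, and Ki′ from secondary plots of apparent 1/Vmax, against inhibitor concentration. Three independent experiments.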

T1 sequence (P53341 whole entry): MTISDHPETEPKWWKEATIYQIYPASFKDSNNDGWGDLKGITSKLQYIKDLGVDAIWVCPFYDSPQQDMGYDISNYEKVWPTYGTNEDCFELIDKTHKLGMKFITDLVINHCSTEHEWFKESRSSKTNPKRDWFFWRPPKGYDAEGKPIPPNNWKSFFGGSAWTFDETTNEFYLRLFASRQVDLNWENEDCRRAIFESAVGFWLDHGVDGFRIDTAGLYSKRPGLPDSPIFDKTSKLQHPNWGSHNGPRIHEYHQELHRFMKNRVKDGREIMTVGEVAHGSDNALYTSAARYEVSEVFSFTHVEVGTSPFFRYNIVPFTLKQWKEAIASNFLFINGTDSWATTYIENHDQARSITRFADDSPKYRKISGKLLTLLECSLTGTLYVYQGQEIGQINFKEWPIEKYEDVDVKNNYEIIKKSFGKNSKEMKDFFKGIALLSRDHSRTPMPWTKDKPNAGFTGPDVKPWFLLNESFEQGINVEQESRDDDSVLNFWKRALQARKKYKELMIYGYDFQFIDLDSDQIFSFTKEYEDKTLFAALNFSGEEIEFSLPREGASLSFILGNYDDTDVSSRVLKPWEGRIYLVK

In turn, `O=C(O)/C=C/c1ccc(O)c(O)c1` [CA, caffeic acid] displayed an IC50 in assay [1] above 100 µM.
As to `C[C@H]1COC2=C1C(=O)C(=O)c1c2ccc2c1CCCC2(C)C` [CTS, cryptotanshinone], in assay [1], the IC50 is above 100 µM.
For the molecule `O=C(/C=C/c1ccc(O)c2c1[C@H](C(=O)O)[C@@H](c1ccc(O)c(O)c1)O2)O[C@H](Cc1ccc(O)c(O)c1)C(=O)O` [LA, lithospermic acid], in assay [1], the IC50 is above 100 µM and the “α-Glucosidase inhibitory activity (in words)” value is listed as “weak inhibitory effect”.
In assay [1], `CC(C)C1=Cc2ccc3c(c2C(=O)C1=O)CCCC3(C)C` [MT, miltirone] displayed an IC50 above 100 µM.
Still for that read-out and setting: then `O=C(/C=C/c1ccc(O)c(O)c1)O[C@H](Cc1ccc(O)c(O)c1)C(=O)O` [RA, rosmarinic acid], with above 200 µM.
In assay [1], `O=C(/C=C/c1ccc(O)c(O)c1/C=C/c1ccc(O)c(O)c1)O[C@H](Cc1ccc(O)c(O)c1)C(=O)O` [SAA, salvianolic acid A] came in with an IC50 of 19.3 ± 0.89 µM. The affinity in assay [2] corresponds to a Ki of 21.2 µM. Moreover, the Inhibition mode entry in assay [2] (with respect to substrate 4-NPGP (50–200 μM)) was “competitive inhibition”.
In assay [1], `Cc1coc2c1C(=O)C(=O)c1c-2ccc2c1CCCC2(C)C` [TS-IIA, tanshinone IIA] came in with an IC50 above 100 µM.
For `Cc1coc2c1C(=O)C(=O)c1c-2ccc2c1CCCC2(C)CO` (stereo not shown) [TS-IIB, tanshinone IIB], in assay [1], the IC50 is above 100 µM and the “α-Glucosidase inhibitory activity (in words)” value was “weak inhibitory activity”.
Consider `C[C@H]1[C@H](C)CC[C@]2(C(=O)O)CC[C@]3(C)C(=CC[C@@H]4[C@@]5(C)CC[C@H](O)C(C)(C)[C@@H]5CC[C@]43C)[C@H]12` [UA, ursolic acid], for which the “α-Glucosidase inhibitory activity (in words)” value in assay [1] is on record as “weak inhibitory activity”.

What is called IC50 is the concentration needed to halve the response being measured. One may read the Ki as the equilibrium dissociation constant of an inhibitor or competing ligand from its target. The low end stands for higher affinity, the high end for lower affinity.
